High-throughput results: PubChem BioAssay, Sanford-Burnham Center for Chemical Genomics
CXCR6 block = blocks human CXCR6 beta-arrestin recruitment. CHO-K1 PathHunter CXCR6 beta-arrestin, luminescence. inhibition, % at 20 µM. AID 602244. hit rate 0.36% among 360,000; in the data active means inhibition above about 34%, passing the limit was not always enough;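 further: antagonist mode with CXCL16 agonist at 10 nM final; 0% = 10 nM CXCL16 with DMSO and 100% = unstimulated wells without agonist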
APJ ag = activates the human apelin receptor APJ | AID 2520 | hit rate 0.11% among 330,000 | CHO-K1 APJ PathHunter beta-arrestin, luminescence; 0% DMSO wells, 100% apelin | activation, % at 20 µM | P35414;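 active means activation more than six SD over the plate average, tested at 20 µM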;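 further: 0% = DMSO alone and 100% = apelin-13 at 10 nM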
Target sequence (P35414 whole entry, looked up): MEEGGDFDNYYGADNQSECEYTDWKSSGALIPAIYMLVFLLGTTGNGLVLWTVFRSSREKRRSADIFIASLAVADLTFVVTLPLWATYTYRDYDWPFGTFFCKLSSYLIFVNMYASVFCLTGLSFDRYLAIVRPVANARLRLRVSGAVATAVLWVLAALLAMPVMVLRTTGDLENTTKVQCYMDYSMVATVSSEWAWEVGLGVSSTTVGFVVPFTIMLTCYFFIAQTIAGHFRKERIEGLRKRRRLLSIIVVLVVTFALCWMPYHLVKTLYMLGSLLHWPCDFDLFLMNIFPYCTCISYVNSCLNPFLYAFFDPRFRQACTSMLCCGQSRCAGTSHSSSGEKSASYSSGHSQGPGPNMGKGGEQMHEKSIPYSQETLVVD
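Assay system: engineered CHO-K1 APJ arrestin reporter cells; Amount: 1000 CHO-K1 reporter cells seeded per well; Dosing: one dose, 20 µM compound, 1% DMSO; Times: compound stimulation 90 min at 25 °C, detection 60 min; Measured by: luminescent beta-gal fragment complementation, chemiluminescent substrate; Read-out: APJ–arrestin association signal; Controls: DMSO vs Apelin-13 10 nM.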
EBI2 antag = antagonists of human EBI2 receptor; EBI2 beta-arrestin recruitment, luminescence, 7a,25-OHC stimulated; hit rate 0.81% among 360,000; inhibition, % at 5 µM; in the data active means inhibition above about 38%;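 further: enzyme fragment complementation signal reports receptor beta-arrestin coupling in cells; 0% = agonist plus DMSO wells and 100% = wells without agonist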
CCR6 antag = CCR6 (human) receptor antagonism. P51684. CHO-K1 CCR6 PathHunter beta-arrestin, luminescence, CCL20-stimulated. inhibition, % at 20 µM. hit rate 0.49% among 340,000;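 active means compounds whose inhibition of the agonist-driven luminescence signal at 20 µM reaches about 50%, limit read from the data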;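 further: cells stimulated with CCL20 at 14 nM final; plate controls were DMSO with CCL20 for no effect and DMSO without agonist for full effect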
APJ antagonist = APJ receptor antagonism; CHO-K1 APJ beta-arrestin complementation, luminescence; hit rate 0.32% among 330,000; inhibition, % at 20 µM; AID 2521;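 active means inhibition above about 40% at 20 µM, limit read from the data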;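 further: cells challenged with 10 nM apelin-13 agonist together with compound; plate controls were apelin-13 plus DMSO wells for no effect and DMSO wells lacking apelin-13 for full effect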
CXCR6 antag conf = confirmation of human CXCR6 receptor antagonists; hit rate 65% among 700; AID 602409; shares compounds with CXCR6 block; CHO-K1 CXCR6 PathHunter beta-arrestin, luminescence; inhibition, % at 20 µM;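 active means mean inhibition over four retests above 40%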;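 further: receptor stimulated with 10 nM CXCL16 agonist; beta-galactosidase fragment complementation upon beta-arrestin recruitment to receptor; plate controls were CXCL16 plus DMSO for no effect and DMSO without CXCL16 for full effect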
* hit, by the source's call; . = no result shown. In the library only some 1.5% were active in any assay of this set; here they are far more common.

SMILES	CXCR6 block	APJ ag	EBI2 antag	CCR6 antag	APJ antagonist	CXCR6 antag conf
N#CC(C#N)=C1C=CC=CN1/C(=C\c1ccccc1Cl)C(=O)c1ccccc1	93*	.	22	116*	.	82*
C=CS(=O)(=O)c1ccc(Oc2ccc(S(=O)(=O)C=C)cc2)cc1	64*	0	47*	74*	39	66*
Cc1nn2c(NCc3ccccn3)cc(C(C)C)nc2c1-c1ccccc1	49*	-4	-16	52*	7	9
COc1cccc(C(=O)NC(=S)N2CCN(c3ccc(C(F)(F)F)cc3[N+](=O)[O-])CC2)c1	48*	-2	-2	.	12	49*
O=C(OC1CC2CC1[C@H]1CCCCN1C2=O)N1CCN(C(=O)c2ccccc2)CC1 (some centres not stated)	2	.	4	.	.	.
O=C(Nc1ccccc1Oc1ccccc1)[C@@H]1O[C@H](CO)[C@H](O)[C@H](O)[C@H]1O	57*	.	15	.	.	71*
O=C(Nc1ccccc1C(F)(F)F)c1ccc(CN2CCC(Cc3ccccc3)CC2)cc1	16	-4	0	4	3	.
CC(CN1CCCC1)OC(=O)c1ccc(Cl)cc1 (configuration not stated)	84*	-3	2	13	-5	0
COc1ccc(NC(=O)C2(C)Cc3c(-c4cccc(C(N)=O)c4)ccnc3O2)cc1 (configuration not stated)	-7	.	-15	.	.	.
O=S(=O)(Nc1ccccc1-c1ccccc1)c1ccccc1	6	.	9	27	.	.
COc1cc(C(=O)NC2CC3CCCC(C2)N3CC(=O)Nc2ccccc2)cc(OC)c1OC (configuration not stated)	62*	-4	3	4	6	69*
COc1cc(OC)cc(C(=O)OCC(=O)c2ccc(S(=O)(=O)N3CCCCC3)cc2)c1	23	-8	14	32	22	.
O=C(NC1CCCCCC1)c1c2c(nc3ccccc13)CCN(Cc1ccccc1)C2	15	-1	9	1	-12	.
CC(O)(c1cccc(F)c1)c1nc(-c2csc3ccccc23)cs1 (configuration not stated)	-2	.	22	.	.	.
Cc1ccc(NC(=O)c2cc(N3C(=O)C=CC3=O)ccc2N2CCOCC2)cc1	89*	.	0	.	.	28
COc1ccc(S(=O)(=O)N2CCC3CC2c2c(-c4ccc(C(F)(F)F)cc4)cccc23)cc1 (configuration not stated)	-2	.	11	.	.	.
O=C(Nc1nnc(-c2cccs2)o1)c1cccc(Oc2ccccc2)c1	44*	-3	-2	34	-45	37
CCn1nccc1C(=O)Nc1nc2ccccc2n1CCN1CCCCC1	64*	1	-2	54*	18	48*
Cc1ccc(C)c(C(=O)NCCN(C)C)c1	0	-3	-1	-4	-16	.
COC(=O)c1ccc(/C=C(\C#N)C(=O)NC(C)c2ccccc2)cc1 (configuration not stated)	40*	10	43	53*	12	55*
COC(=O)CCC1(C(N)=O)CCC(=O)c2ccccc21 (configuration not stated)	7	.	0	-6	.	.
S=C(Nc1ccccc1)c1ccccn1	56*	-7	0	.	9	79*
CCOC(=O)C1=C(O)/C(=C/c2ccc(OCC(=O)O)c(OCC)c2)SC1=Nc1ccc(OC)cc1	-2	-4	-6	12	13	.
Nc1ccccc1C#CC(=O)c1ccccc1	40*	-2	-10	21	7	59*
COc1ccc(-c2cc(C3CCN(Cc4ccc([N+](=O)[O-])cc4)CC3)[nH]n2)cc1	-8	-3	33	9	-32	.
SMILES	CXCR6 block	APJ ag	EBI2 antag	CCR6 antag	APJ antagonist	CXCR6 antag conf
N=C1SCC(=O)N1c1ncc(Cc2ccccc2Cl)s1	51*	.	-8	.	.	58*
COc1ccc(NC(=S)N(CCc2c(C)[nH]c3ccccc23)Cc2cccnc2)cc1	37*	-4	5	7	-7	23
O=[N+]([O-])c1c(NCCCO)cc(Sc2ccc(Cl)cc2)c2nonc12	77*	.	33	98*	.	96*
O=c1c2c([N+](=O)[O-])cc([N+](=O)[O-])cc2sn1Cc1ccccc1	45*	2	6	97*	9	16
COc1ccc(/C=N/Nc2ccccc2)cc1Cn1nc(C)c([N+](=O)[O-])c1C	51*	-4	13	37	8	13
Nc1nc(COc2ccccc2)cs1	59*	-4	-11	-13	14	3
COc1cc(/C=C/c2ccc3c(Br)cc(Br)c(O)c3n2)ccc1O	42*	.	13	68*	.	51*
CCN1CCN(CC(O)COc2cccc(OC)c2)CC1 (configuration not stated)	-4	0	-12	-9	12	.
Cc1ccc(Cc2cnc(N3C(=N)SC(C)C3=O)s2)cc1 (configuration not stated)	53*	-2	6	.	22	70*
Cc1cccc(Cc2cnc(N3C(=N)SC(C)C3=O)s2)c1 (configuration not stated)	53*	-3	-2	.	17	73*
COCCN1C(=O)COc2ccccc2C1C(=O)NC1CCCC1 (configuration not stated)	-3	.	-1	.	.	.
CCCNC(=O)C1(C)CCCN(C(=O)COc2ccc(Cl)cc2Cl)C1 (configuration not stated)	2	.	4	.	.	.
C[C@@H]1CC[C@H](Cc2ccc(-n3cccc3)cc2)N1C(=O)OC(C)(C)C	53*	.	11	.	.	10
CCOc1cc2[nH]c(=S)n(CCCOC)c(=O)c2cc1OCC	5	-2	11	-1	-21	.
COC(=O)c1ccc(C(=O)OC)c(-n2c(=O)c3ccccc3c3ccccc3c2=O)c1	40*	-3	6	57*	18	40
CCCN1C(=O)/C(=C/c2ccc(C)s2)SC1=Nc1ccc(OC)cc1	10	-7	13	22	13	.
Cc1nn(-c2nc3ccccc3[nH]2)c(N)c1-c1ccccc1	49*	-7	11	.	19	53*
Cc1ccc(C(=O)N2CCC3(CC2)Oc2ccc(Cl)cc2C(=O)C32CC(c3cccnc3)=NO2)s1 (configuration not stated)	6	-3	0	4	11	.
CSc1ccc(CNC(=O)C2(C)CCCN(C(C)C)C2)cc1 (configuration not stated)	-3	.	-5	.	.	.
CSc1cc(-c2ccc(Cl)cc2)c(C(=O)NN)s1	-10	2	13	-1	-6	.
CCOc1ccc(NCc2cc3c(C(C)(C)C)nn(-c4ccccc4)c3[nH]c2=O)cc1	48*	-4	18	23	18	25
NNC(=S)Nc1ccc(C(F)(F)F)cc1Cl	47*	1	-1	31	-12	7
